Bioassay records (PubChem BioAssay)
KCNQ1 inh – human KCNQ1 channel inhibition; P51787; CHO-K1 KCNQ1, FluxOR thallium flux fluorescence; stronger effect = higher value; B-score at 10 µM; actives 1.3% (n = 310,000); AID 2642;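 active = compounds whose thallium flux B-score, printed positive for inhibition, exceeds three library SD while starting fluorescence stays within three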;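 note: channel opened by potassium depolarization with thallium stimulus after 20 min compound exposure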
Target sequence (P51787 whole entry, looked up): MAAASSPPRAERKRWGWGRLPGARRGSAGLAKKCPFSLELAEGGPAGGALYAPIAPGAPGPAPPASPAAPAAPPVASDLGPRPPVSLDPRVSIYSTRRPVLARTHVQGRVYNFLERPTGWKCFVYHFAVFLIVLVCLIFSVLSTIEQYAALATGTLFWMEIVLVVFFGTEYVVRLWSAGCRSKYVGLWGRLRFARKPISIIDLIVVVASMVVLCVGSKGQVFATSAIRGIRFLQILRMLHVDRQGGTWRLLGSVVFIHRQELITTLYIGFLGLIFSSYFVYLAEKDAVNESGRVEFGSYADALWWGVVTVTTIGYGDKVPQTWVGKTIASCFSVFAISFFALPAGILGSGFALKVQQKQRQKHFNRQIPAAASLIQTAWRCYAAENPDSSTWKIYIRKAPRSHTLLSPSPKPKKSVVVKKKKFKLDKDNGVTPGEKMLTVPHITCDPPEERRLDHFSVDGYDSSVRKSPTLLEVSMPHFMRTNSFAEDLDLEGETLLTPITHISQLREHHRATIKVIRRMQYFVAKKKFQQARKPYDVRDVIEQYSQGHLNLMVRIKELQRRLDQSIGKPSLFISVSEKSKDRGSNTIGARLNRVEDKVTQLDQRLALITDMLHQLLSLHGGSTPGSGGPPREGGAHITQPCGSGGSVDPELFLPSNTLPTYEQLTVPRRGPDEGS
hERG protect – hERG (human) protection from proarrhythmic block. actives 0.51% (n = 310,000). activation (rescue from dofetilide block), less the hit threshold, % at 10 µM. CHO-hERG, FluxOR thallium flux, dofetilide IC70 present. Q12809;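 active = activation above the mean of controls blocked by dofetilide plus 5 SD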;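 note: thallium influx through hERG after potassium depolarization seen as dye fluorescence rise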
KCNQ1 pot – potentiates or activates the human KCNQ1 potassium channel. actives 0.35% (n = 310,000). AID 2648. P51787. CHO-K1 KCNQ1, thallium flux FluxOR fluorescence; stronger effect = higher value. B-score at 10 µM;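 active = fluorescence ratio B-score, a plate-corrected score, at least three library SD, with initial intensity B-score within 5 SD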
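assay system = CHO-K1 cells stably expressing KCNQ1 | medium = assay buffer, equal DMSO in all wells | timing = 37 °C overnight plating, 90-min dark dye load, 20-min compound pretreatment | measured by = kinetic FluxOR thallium fluorescence, 10-s 1-Hz baseline, 110-s post-stimulus read | measure = fluorescence change relative to baseline, converted to B score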
KCNK9 block – human KCNK9 channel inhibition | actives 1.2% (n = 310,000) | Q9NPC2 | B-score at 10 µM | AID 488922 | HEK293 KCNK9, FluxOR thallium flux fluorescence; stronger effect = lower value;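 active = ratio B-score over 3 SD below the library mean, with starting fluorescence within 5 SD of its mean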;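 note: negative B-score means less thallium flux so channel inhibition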
KCNK3 block – human KCNK3 channel inhibition, primary screen; B-score at 10 µM; AID 602410; actives 0.84% (n = 340,000); O14649; CHO-KCNK3 thallium flux, FluxOR fluorescence; stronger effect = lower value;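 active = B-score under library mean minus 4 SD, starting fluorescence ratio at most library mean plus 5 SD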;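 note: more negative B-score means stronger inhibition of thallium flux through KCNK3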
* marks the source's active call; other numbers are inactive results; i = inactive; · = not tested or not shown. Rows were chosen to be rich in hits. Some 3.1% of all compounds tested hit in one or more screens of this group.

SMILES	KCNQ1 inh	hERG protect	KCNQ1 pot	KCNK9 block	KCNK3 block
O=C(Cc1ccccc1F)Nc1ccc(S(=O)(=O)N2CCCC2)cc1	·	·	·	·	i
CC[C@@]1(C(=O)OC)N[C@H](CN(C)C(=O)c2ccc(C)cc2)[C@@H]2C(=O)N(C)C(=O)[C@@H]21	·	·	·	·	i
CC1(C)Cc2c(C#N)c(NC3CCCCC3)nc(-c3ccco3)c2CO1	6*	-22	i	i	i
O=C(Oc1ccc2ccccc2c1)c1cncc(Br)c1	i	-9	i	i	i
COC(=O)c1ccccc1NC(=O)CC(=O)Nc1ccccc1C(=O)OC	i	-6	i	i	i
CCN(Cc1ccccc1)C(=O)CN1C(=O)NC(CC)(c2ccc(F)cc2)C1=O (stereo unspecified)	i	-4	i	i	i
COC(=O)[C@@]12CCCCN1[C@H](c1ccc(-c3ccc(OC)cc3)c(OC)c1)[C@@H]1C(=O)N(C)C(=O)[C@@H]12	·	·	·	·	i
O=[N+]([O-])c1ccc(N2N=C(c3ccco3)CC2c2ccccc2)cc1 (stereo unspecified)	11*	-7	i	i	i
O=C1CC(c2ccccc2Cl)=NN(c2ncnc3ccccc23)C1=O	i	-14	i	i	i
Cc1ccc(S(=O)(=O)N(Cc2ccccc2)c2ccccc2C(=O)N2CCCCC2)cc1	i	-7	i	i	i
O=C(/C(=C/O)N=Nc1ccccc1)c1ccncc1	i	-8	i	-7.6*	i
CCOc1ccc(CCNC(=O)COC(=O)c2cccc(S(=O)(=O)N3CCCCC3)c2)cc1OCC	i	-18	i	-7.9*	i
Cc1ccc(-n2c(C)cc(/C=C3\SC(=O)NC3=O)c2C)cc1	i	-9	i	i	i
CCN(CC)CCNC(=O)c1ccc(NC(=O)c2c(C)nn(-c3ccc(F)cc3)c2Cl)cc1	i	-8	i	i	i
O=C(CSc1nnc(COc2ccc(F)cc2)o1)N1c2ccccc2CCc2ccccc21	i	-10	i	-13*	i
CCOC(=O)c1c(C)[nH]c(C(C)=O)c1C	i	-17	i	i	i
CCCc1nn2c(=O)c(C(c3cccc(Cl)c3)c3c(O)nc4sc(CCC)nn4c3=O)c(O)nc2s1	i	6.1*	i	i	i
COc1cc(/C=C2\SC(=Nc3ccccc3)N(CCc3c[nH]c4ccccc34)C2=O)ccc1OC(C)C(=O)O (stereo unspecified)	i	-11	i	i	i
O=C(NC(=S)Nc1ccccc1Br)c1ccco1	i	3	9*	i	i
COC(=O)C1=CN(Cc2cccs2)C=C(C(=O)OC)C1c1cccc(Cl)c1	i	-12	i	-7.9*	i
O=C(CSc1nnc(-c2ccccc2F)o1)N1CCNC1=O	·	·	·	·	i
COC(C(=O)N/N=C(\C)c1ccc(O)cc1)c1ccccc1 (stereo unspecified)	i	5.1*	i	i	i
CCCCCc1cc(=O)oc2c(C(CCN3CCCCC3)c3ccc(OC)cc3)c(OC)cc(OC)c12 (stereo unspecified)	7*	-26	i	i	i
CC1CCN(C(=O)/C(=C/c2ccccc2Cl)c2ccccc2)CC1	i	-12	i	-6.7*	i
O=C(NNC(=O)c1ccc(O)cc1O)c1ccc(Cl)cc1	6*	-12	i	i	i
SMILES	KCNQ1 inh	hERG protect	KCNQ1 pot	KCNK9 block	KCNK3 block
CCCCc1c(C)nc2ccc(Br)cc2c1SCCC#N	i	-10	i	-7.7*	·
COc1ccccc1OCc1ccc(C(=O)N(C)c2ccccc2)o1	i	-6	i	i	i
CCOC(=O)c1c(C)[nH]c(C)c1C(=O)COC(=O)c1cc2ccccc2cc1OC	i	-8	i	-7.7*	i
CCOc1ccc(-c2noc(CCC(=O)NC3CCCCC3)n2)cc1OC	i	-8	i	i	i
CCCN(Cc1nnc(-c2ccccc2Cl)o1)C(=O)c1cc(S(=O)(=O)N2CCOCC2)ccc1F	i	-15	i	i	i
Oc1ccc2ccccc2c1N=Nc1ccccn1	i	-6	i	-7.3*	i
O=C(COC(=O)C1CC(=O)N(c2ccc3c(c2)OCCO3)C1)NC1CCCc2ccccc21 (stereo unspecified)	i	-4	i	i	i
C[C@@H]1CN(Cc2nc(-c3cnccn3)no2)C[C@H](C)O1	i	7.4*	i	i	i
CN(CCCNC(=O)CCc1cn(C)c2ccccc12)C1CCCCC1	i	-8	i	i	i
Cc1nc(SCC(=O)Nc2ccccc2Cl)c2c(C)c(C)sc2n1	·	·	·	·	i
CC(=O)c1c(C)[nH]c(C(=O)Nc2nc(-c3ccc(Cl)cc3)cs2)c1C	i	-25	i	i	i
S=c1[nH]cnc2scc(-c3ccc(Br)cc3)c12	i	14*	23*	i	i
COc1ccccc1OCC(=O)N(Cc1nc(-c2ccc(Cl)cc2)no1)C(C)C	i	-8	i	i	i
COc1cccc(C(=O)NC(=S)N2c3ccccc3CC2C)c1OC (stereo unspecified)	i	-3	i	i	i
Cn1c(=O)nc2n(Cc3ccccc3)c3ccccc3cc-2c1=O	i	-5	8*	i	i
CCOC(=O)CC[C@H](NC(=O)Cn1cnc(C(=O)Nc2ccc(C)c(C)c2)n1)C(=O)OCC	·	·	·	·	i
CCCCc1ccc(/C(C)=N/Nc2cc(N3CCOCC3)nc(C)n2)cc1	i	-10	i	i	i
COc1ccccc1C(=O)Nc1onc(C)c1C#N	i	6.2*	i	i	i
CN(C)c1ccc(/C=C/c2nc3ccccc3c(=O)n2CCO)cc1	6*	-18	i	i	i
CCOc1ccc(C=NC23CN4CN(CN(C4)C2)C3)cc1	i	12*	i	i	i
CN(C)C(CNC(=O)c1cc(-c2ccco2)nc2ccccc12)c1ccccc1 (stereo unspecified)	·	·	·	·	i
CCN(CC(=O)Nc1ccc(OC)cc1)C(=O)Cc1ccsc1	·	·	·	·	i
COc1ccc(S(=O)(=O)N2CCN(Cc3cc(OC)c(OC)c(OC)c3)CC2)cc1	i	-2	i	i	i
Cc1cccc(NC(=S)N(C)C)c1C	i	-6	i	i	i
O=S(=O)(Nc1cccc(-n2cnnn2)c1)c1cccc(Cl)c1	i	-9	8*	i	i
CCOc1ccc(NC(=O)CN(C)C(=O)c2cn(-c3ccc(F)cc3)nc2-c2cccc(OC)c2)cc1OCC	7*	-12	i	i	i
